Bioassay records (PubChem BioAssay)
TRPC6 act = activators of mouse TRPC6 channel; Q61143; HEK293-TRPC6 membrane potential dye fluorescence; active compounds read high; B-score at 10 µM; actives 0.13% (n = 310,000); AID 2550;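 active means B-score of the integrated fluorescence ratio above library mean plus 3 SD, and starting fluorescence ratio within library mean plus 5 SD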;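 further: higher score means more depolarization so channel activation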
TRPC4 PAM = allosteric potentiators of mouse TRPC4 channel; Q9QUQ5; HEK293 TRPC4beta/mu-opioid, DAMGO EC20, Fluo-4 Ca2+ flux; active compounds read high; B-score at 10 µM; actives 0.42% (n = 310,000); AID 2227;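 active means B-score of calcium response area above 5 SD of library B-scores, with initial fluorescence ratio within 5 SD of library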
Target sequence (Q9QUQ5 whole entry, looked up): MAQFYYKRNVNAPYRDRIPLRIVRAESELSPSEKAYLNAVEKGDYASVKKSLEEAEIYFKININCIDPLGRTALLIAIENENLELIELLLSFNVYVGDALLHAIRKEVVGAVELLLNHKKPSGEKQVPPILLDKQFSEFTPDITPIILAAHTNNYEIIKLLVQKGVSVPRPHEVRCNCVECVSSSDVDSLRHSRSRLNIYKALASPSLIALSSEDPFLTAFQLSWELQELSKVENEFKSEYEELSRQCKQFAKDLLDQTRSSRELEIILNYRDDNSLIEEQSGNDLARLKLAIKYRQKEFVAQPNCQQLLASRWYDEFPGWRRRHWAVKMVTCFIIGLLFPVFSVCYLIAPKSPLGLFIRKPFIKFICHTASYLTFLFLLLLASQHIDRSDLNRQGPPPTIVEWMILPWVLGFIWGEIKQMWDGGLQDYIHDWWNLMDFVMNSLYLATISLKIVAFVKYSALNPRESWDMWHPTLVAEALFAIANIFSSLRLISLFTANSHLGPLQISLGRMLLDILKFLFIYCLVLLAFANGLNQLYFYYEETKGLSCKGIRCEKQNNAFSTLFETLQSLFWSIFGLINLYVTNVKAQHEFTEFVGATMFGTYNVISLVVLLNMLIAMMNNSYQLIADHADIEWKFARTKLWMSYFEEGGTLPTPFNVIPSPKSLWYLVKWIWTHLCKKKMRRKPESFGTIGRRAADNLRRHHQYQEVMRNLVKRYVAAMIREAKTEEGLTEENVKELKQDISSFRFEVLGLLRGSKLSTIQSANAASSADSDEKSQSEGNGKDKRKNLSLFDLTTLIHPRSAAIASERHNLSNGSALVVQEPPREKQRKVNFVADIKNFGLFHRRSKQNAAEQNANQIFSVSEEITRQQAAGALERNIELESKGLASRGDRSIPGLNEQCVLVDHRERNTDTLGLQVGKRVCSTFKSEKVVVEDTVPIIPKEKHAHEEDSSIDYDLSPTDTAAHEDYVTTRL
TRPC4 agonist = opens the mouse TRPC4 cation channel | HEK293 TRPC4beta/mu-opioid, Fluo4 calcium fluorescence; active compounds read high | Q9QUQ5 | actives 0.49% (n = 310,000) | B-score at 10 µM;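 active means B-score above 5 SD of library B-scores, and initial fluorescence ratio not above library mean plus 5 SD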;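 further: positive B-score marks a calcium rise read as TRPC4 activation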
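Material: HEK293 stable line with TRPC4beta plus mu-opioid receptor; technique: Fluo4 calcium-sensitive dye fluorescence, kinetic, 1 Hz baseline; timing: Fluo4 dye loading 45 min at room temperature, 110 s recording; controls: assay buffer as low control, maximal DAMGO as high control; read-out: integrated baseline-normalised fluorescence ratio, converted to per-well B score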
TRPC6 inh = blocks the mouse TRPC6 cation channel; actives 1.1% (n = 310,000); B-score at 10 µM; HEK293-TRPC6, membrane potential dye, ACh-evoked depolarization; active compounds read low; Q61143;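 active means B-score under library mean minus 3 SD, initial fluorescence not abnormally high, positive integrated signal ratio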;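 further: B-score derived from integrated fluorescence ratio over the kinetic read; more negative B-score means stronger inhibition of depolarization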
TRPC4 block = blocks the mouse TRPC4 cation channel; B-score at 10 µM; actives 0.39% (n = 300,000); AID 2247; HEK293 TRPC4beta/mu-opioid, DAMGO-evoked Fluo4 calcium flux; active compounds read low; Q9QUQ5;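 active means B-score over 3 SD under the library average, no early fluorescence shift, positive overall ratio signal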
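Material: HEK293 cells with stable TRPC4beta plus mu-opioid receptor expression / Probe or stimulus: DAMGO in two steps, submaximal then maximal / Compound: single concentration per test compound / Technique: kinetic Fluo4 fluorescence imaging of calcium influx / Read-out: per-well B score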
TRPC4 sel inh 2 = mouse TRPC4 off-target activity of TRPC6 inhibitors, second screen; shares compounds with TRPC6 inh; HEK293 TRPC4/MOR, membrane potential dye fluorescence; channel activated by saturating DAMGO dose; inhibition, % at 10 µM; actives 42% (n = 920);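 active means compounds whose fluorescence signal differed from control wells by over 3 SD, either direction, in both duplicate plates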
TRPC4 spec = tests whether TRPC6 inhibitors also affect mouse TRPC4; shares compounds with TRPC6 inh; HEK293 TRPC4/mu-opioid, membrane potential fluorescence; activity change, negative = inhibition, % at 10 µM; actives 61% (n = 920);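 active means rise or fall in signal beyond 3 SD of buffer-only wells in both replicate plates, either sign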;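 further: integrated kinetic ratio of fluorescence range over baseline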
HEK293 MPD ctr 2-1 = second counter-screen for TRPC6 inhibitors: parental HEK293 cells; shares compounds with TRPC6 inh; parental HEK293 membrane potential dye fluorescence; maximal acetylcholine challenge after compound addition; actives 31% (n = 920); AID 2779; signal change vs control, % at 10 µM;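 active means membrane potential signal moving either way by over 3 SD of the maximum-effect control, in both duplicate plates, meaning non-specific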
HEK293 MPD ctr-1 = counter-screen for TRPC6 inhibitors: effect in parental HEK293 cells | membrane potential signal change, % at 10 µM | AID 2780 | shares compounds with TRPC6 inh | parental HEK293 membrane potential dye fluorescence | actives 60% (n = 920);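 active means membrane potential signal shifting up or down by more than 3 SD of buffer-only wells, on both duplicate plates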
HEK293 MPD ctr-2 = counter-screen for TRPC6 modulators: effect in parental HEK293 cells; shares compounds with TRPC6 inh; actives 51% (n = 2,400); membrane potential signal change, % at 10 µM; AID 488924; membrane potential dye fluorescence;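 active means membrane potential signal moves up or down beyond 5 SD from buffer-only wells, on both duplicate plates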
HEK293 MPD ctr 2-2 = second check of TRPC6 modulator effects in parental HEK293 cells; actives 14% (n = 2,400); AID 488926; shares compounds with TRPC6 inh; inhibition, % at 10 µM; membrane potential dye fluorescence; after compound, maximal acetylcholine stimulation;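 active means membrane potential signal drops by more than 5 SD from the mean control signal, in both duplicate plates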
TRPC4 ctr mod = selectivity of TRPC6 modulators against mouse TRPC4; percent change from control (negative = decrease, positive = increase), % at 10 µM; actives 69% (n = 2,400); shares compounds with TRPC6 inh; HEK293 TRPC4/mu-opioid, membrane potential fluorescence;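 active means membrane potential signal moved up or down beyond 5 SD of buffer control wells, in both duplicate plates, actives on both sides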
TRPC4/MOR inh 2 = second check of whether TRPC6 modulators also affect mouse TRPC4; shares compounds with TRPC6 inh; HEK293 TRPC4/mu-opioid, membrane potential dye fluorescence; stimulated with maximal-effect DAMGO; inhibition, % at 10 µM; actives 55% (n = 2,400); AID 488928;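 active means drop in membrane potential signal beyond 5 SD of the control wells in both duplicate plates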;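 further: TRPC4 counter screen for TRPC6 hits run under conditions tuned for TRPC6 not TRPC4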
TRPC6 inh conf = confirmation of mouse TRPC6 inhibitors; shares compounds with TRPC6 inh; HEK293-TRPC6, membrane potential dye, ACh-evoked depolarization; inhibition, % at 10 µM; actives 43% (n = 3,300); AID 488960;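 active means fluorescence ratio falls more than 5 SD below the full-stimulation control mean, in both duplicate runs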;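 further: integrated fluorescence ratio of peak minus minimum over baseline after agonist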
TRPC6 act conf = mouse TRPC6 activator confirmation | actives 11% (n = 2,800) | shares compounds with TRPC6 inh | activation, % at 10 µM | AID 488961 | HEK293-TRPC6 membrane potential dye fluorescence, FDSS;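 active means ratio signal rise beyond 5 SD above unstimulated control wells' mean, seen in both duplicate runs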
Numbers stand for hits. This is a sample that favours compounds with a hit; in the whole collection about 2.3% have one here.

How did CC(C)c1ccc(OCC(=O)Nc2cccc3c2CCCC3)cc1 do in these assays?
TRPC6 act: inactive; TRPC4 PAM: inactive; TRPC4 agonist: inactive; TRPC6 inh: inactive; TRPC4 block: inactive

Results for N#CC(C#N)=C1c2cc(S(=O)(=O)NCCO)ccc2-c2ccc(S(=O)(=O)NCCO)cc21 ?
TRPC6 act: inactive; TRPC4 PAM: inactive; TRPC4 agonist: inactive; TRPC6 inh: -5.2; TRPC4 block: inactive; HEK293 MPD ctr-2: -138%; HEK293 MPD ctr 2-2: inactive; TRPC4 ctr mod: -30%; TRPC4/MOR inh 2: inactive; TRPC6 inh conf: inactive; TRPC6 act conf: inactive

What do the screens show for `O=C(NCc1cccc(C(F)(F)F)c1)c1ccc2c(c1)OCO2`?
TRPC6 act: inactive; TRPC4 PAM: inactive; TRPC4 agonist: inactive; TRPC6 inh: inactive; TRPC4 block: inactive

What do the screens show for `COC(=O)[C@@]1(Cc2ccc(F)cc2)[C@H]2c3cc(C(=O)N(C)C)n(CCc4ccc(OC)c(Br)c4)c3C[C@H]2CN1C(=O)c1ccccc1`?
TRPC6 act: inactive; TRPC4 PAM: inactive; TRPC4 agonist: inactive; TRPC6 inh: inactive; TRPC4 block: inactive

Results for CCOC(=O)c1ccc(NC(=O)CCNS(=O)(=O)c2cc(Br)cnc2N)cc1 ?
TRPC6 act: inactive; TRPC4 PAM: inactive; TRPC4 agonist: inactive; TRPC6 inh: -6.9; TRPC4 block: inactive; HEK293 MPD ctr-2: inactive; HEK293 MPD ctr 2-2: inactive; TRPC4 ctr mod: -20%; TRPC4/MOR inh 2: inactive; TRPC6 inh conf: 79%; TRPC6 act conf: inactive

What do the screens show for `CCCCCc1nc2sc3c(c2c(=O)n1NC(=O)c1ccc([N+](=O)[O-])cc1)CC(C)(C)OC3`?
TRPC6 act: inactive; TRPC4 PAM: inactive; TRPC4 agonist: inactive; TRPC6 inh: -5.66; TRPC4 block: inactive; HEK293 MPD ctr-2: inactive; HEK293 MPD ctr 2-2: inactive; TRPC4 ctr mod: inactive; TRPC4/MOR inh 2: 63.5%; TRPC6 inh conf: 56.5%; TRPC6 act conf: inactive

What do the screens show for `COc1ccc(OC)c(-c2nc(C(=O)NCCCN3CCOCC3)cc3c2[nH]c2ccccc23)c1`?
TRPC6 act: inactive; TRPC4 PAM: inactive; TRPC4 agonist: inactive; TRPC6 inh: -6; TRPC4 block: inactive; HEK293 MPD ctr-2: inactive; HEK293 MPD ctr 2-2: inactive; TRPC4 ctr mod: inactive; TRPC4/MOR inh 2: 48%; TRPC6 inh conf: inactive; TRPC6 act conf: inactive
